Assay outcomes: PubChem BioAssay, several laboratories
IDE inh: inhibitors of human insulin-degrading enzyme in cells. P14735. AID 434962. HEK cells, FAbetaB cleavage, fluorescence polarization. hit rate 0.41% among 320,000. inhibition, % at 5.59 µM;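 active means percent inhibition above the average of all tested compounds plus 3 SD, set per screening campaign, cut at about 16% in these data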;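 further: IDE supplied by intact live HEK cells; FP after avidin binding of uncleaved biotin substrate so inhibition keeps polarization high; 0% = DMSO wells and 100% = 60 µM reference IDE inhibitor Ii1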
TPT1 inh: blocks Candida albicans tRNA 2'-phosphotransferase; inhibition, % at 5 µM; hit rate 0.81% among 300,000; recombinant caTPT1, FP RNA substrate dephosphorylation;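 active means inhibition above the mean of all tested compounds plus 3 SD, set per screening campaign, cut at about 24% in these data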;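 further: plate controls were DMSO alone for no effect and ferristatin control at 100 nM for full effect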
Rpn11 inh: inhibitors of human proteasome Rpn11; O00487; human 26S proteasome, Ub4-pepOG fluorescence polarization; 20S core pre-blocked with epoxomicin; calls only at 20 µM; hit rate 0.59% among 360,000; AID 588493;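 active means inhibition at 20 µM, scaled to each plate's controls, above about 33%, limit read from the data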
HNF4A DNA FP: change in binding of human HNF4 alpha to DNA; P41235; HNF4a-FITC DNA binding, fluorescence polarization, 1 h; activity change, % at 10 µM; hit rate 0.3% among 360,000; AID 1224865; in the data active means activity change above about 30%, passing the limit was not always enough
Target sequence (P41235 whole entry, looked up): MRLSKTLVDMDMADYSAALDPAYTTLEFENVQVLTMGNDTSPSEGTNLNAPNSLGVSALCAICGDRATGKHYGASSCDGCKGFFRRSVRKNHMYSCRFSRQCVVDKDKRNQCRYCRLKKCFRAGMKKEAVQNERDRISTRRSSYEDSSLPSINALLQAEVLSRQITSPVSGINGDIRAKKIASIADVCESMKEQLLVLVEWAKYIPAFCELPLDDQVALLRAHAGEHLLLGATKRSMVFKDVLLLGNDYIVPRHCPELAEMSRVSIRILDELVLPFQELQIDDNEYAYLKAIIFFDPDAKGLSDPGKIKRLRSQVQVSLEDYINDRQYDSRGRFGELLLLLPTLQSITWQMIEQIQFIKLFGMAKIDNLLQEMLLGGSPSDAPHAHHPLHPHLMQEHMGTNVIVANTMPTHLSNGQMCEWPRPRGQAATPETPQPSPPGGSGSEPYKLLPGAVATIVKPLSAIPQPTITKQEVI
CSN inh: inhibitors of human CSN-mediated cullin deneddylation; Purified CSN, SCF-Nedd8-OG deneddylation, fluorescence polarization; inhibition, % at 12.5 µM; hit rate 0.38% among 360,000;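 active means pattern-corrected inhibition above about 35%, with an unprinted fluorescence ratio check between 0.5 and 1.5, limit read from the data, passing the limit was not always enough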;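 further: 0% = enzyme with substrate and 100% = substrate without enzyme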
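Schedule: reaction 90 min, room temperature / Assay system: HEK293T-derived human Csn5 enzyme / Input: Csn5 at 0.24 nM final / Measure: inhibition of Csn5 cleavage, % / Control set: substrate-only high control, full reaction low control / Technique: fluorescence polarization of the substrate / Buffer or medium: Tris/NaCl/DTT buffer, pH 7.5 / Reagent: SCFSkp2-Nedd8OG substrate at 10 nM final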
IDE act: IDE (human) activation, cell-based; P14735; HEK cells, FAbeta-B cleavage, fluorescence polarization; 0% vehicle, 100% cell-free pure enzyme wells; activation, % at 5.96 µM; hit rate 0.073% among 340,000;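 active means activation above the mean of all tested compounds plus 3 SD, set per screening campaign, cut at about 17% in these data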
TPT1 inh confirm: confirmation of Candida albicans TPT1 inhibitors. shares compounds with TPT1 inh. recombinant caTPT1, fluorescence polarization, RNase T1 coupled. inhibition, % at 5 µM. hit rate 74% among 2,400;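 active means inhibition above the primary screen limit, the mean inhibition of all tested compounds plus 3 SD, cut at about 25% in these data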
RNase T1 inh: counter-screen for TPT1 inhibitors: inhibitors of Aspergillus oryzae RNase T1; shares compounds with TPT1 inh; RNase T1 cleavage, fluorescence polarization, 1536-well; inhibition, % at 5 µM; hit rate 83% among 2,400; AID 2153;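 active means inhibition above the solvent-only control well mean plus 3 SD, limit set per screening run, cut at about 23% in these data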;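 further: plate controls were DMSO wells with enzyme for no effect and wells without RNase T1 for full effect; inhibitors block cleavage so intact labeled substrate keeps polarization high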
Target sequence (P00651 whole entry, looked up): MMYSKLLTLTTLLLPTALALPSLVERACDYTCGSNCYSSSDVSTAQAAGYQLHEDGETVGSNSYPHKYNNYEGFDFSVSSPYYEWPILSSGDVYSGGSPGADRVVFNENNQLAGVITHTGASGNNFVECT
* marks the source's active call; other numbers are inactive results; i = inactive; / = not tested or not shown; + = active, no number. Only some compounds are listed: those with a hit (about 1.7% of all), similar ones and a draw of the others.

SMILES	IDE inh	TPT1 inh	Rpn11 inh	HNF4A DNA FP	CSN inh	IDE act	TPT1 inh confirm	RNase T1 inh
CCc1c(C)[nH]n(-c2nc(-c3ccccc3)cs2)c1=O	3	3	i	-1	-9	2	/	/
COc1ccc(-c2ccc(-c3cc(=O)oc4c(C(C)C)ccc(C)c34)cc2)cc1	/	/	i	2	4	4	/	/
CCOC(=O)C1=C(CNC(C)(C)CC(C)(C)C)NC(=O)NC1c1cccc([N+](=O)[O-])c1 (configuration not stated)	-1	-14	i	1	4	-1	/	/
COc1cccc(C(=O)NC(=O)Nc2cc(C)on2)c1	4	27*	i	0	-5	-1	12	17
CCc1ccc(OCC(=O)N/N=C/c2cc([N+](=O)[O-])ccc2N2CCCCCC2)cc1	-8	1	i	5	5	4	/	/
COc1ccc(-c2ccc(C3C(C#N)=C(N)Oc4n[nH]c(C)c43)o2)cc1 (configuration not stated)	1	111*	+	61*	31	-3	99*	101*
O=C(CCC1N=C2c3ccccc3N=C(SCc3cccc(Cl)c3)N2C1=O)NCc1ccco1 (configuration not stated)	2	-2	i	-5	8	4	/	/
O=C(CSc1nc(-c2ccccc2)nc2c1CCCC2)N1CCOCC1	2	56*	i	-4	3	4	28*	30*
NC(=O)N/N=C/c1sc(=O)n(-c2ccccc2)c1Cl	1	39*	/	27	14	6	47*	66*
Cc1nnc(N/N=C/c2ccco2)n1N	5	70*	i	1	-4	4	11	17
CCN(CC)S(=O)(=O)c1cc(NC(=O)COC(=O)CCc2nc3ccccc3s2)ccc1C	1	0	i	-1	5	4	/	/
Nc1nc2ccccc2n1C(=O)c1ccc(F)cc1	-7	4	i	-1	-3	0	/	/
Cc1ccc(CSCC(=O)Nc2cc(S(=O)(=O)N3CCOCC3)ccc2OC(C)C)cc1	0	1	i	6	0	4	/	/
Cc1cc(/C=C2/SC(=O)NC2=O)c(C)n1-c1ccc(N2CCOCC2)cc1	4	-5	i	0	-6	0	/	/
Oc1c(C=NCc2ccc(F)cc2)[nH]c2ccc(Br)c(Cl)c12	5	54*	/	/	/	/	97*	104*
COc1ccc(C(=O)CC(c2ccccc2)C2C(=O)CCCC2=O)cc1 (configuration not stated)	-5	0	i	-7	3	1	/	/
N#C/C(=C\N1CCN(Cc2ccc3c(c2)OCO3)CC1)c1nc2ccccc2s1	5	52*	/	30*	18	-9	58*	66*
Cc1ccsc1/C=C1/SC(=O)N(CC(=O)N2CCOCC2)C1=O	6	70*	i	-2	2	-1	6	9
CCn1ncc(Br)c1C(=O)Nc1cc(C)cc(C)c1	1	34*	i	2	1	-1	7	13
CC(C(=O)N(C)C1CCS(=O)(=O)C1)N1C(=O)/C(=C/c2ccco2)SC1=S (configuration not stated)	1	-33	i	8	8	4	/	/
Cc1ccc(S(=O)(=O)NNc2nnc(C)c(=O)[nH]2)cc1	4	51*	i	-8	6	0	3	6
Cc1ccccc1NC(=O)c1ccc(CN(c2ccccc2)S(=O)(=O)c2ccccc2)cc1	7	-5	i	-1	1	0	/	/
O=C(c1ccc(CS(=O)Cc2ccccc2Cl)o1)N1CCN(C2CCCCC2)CC1 (configuration not stated)	0	117*	i	-2	-5	1	7	4
Cc1ccc(NC(=O)N/C=C/c2ccco2)cc1C	4	24*	/	7	9	6	61*	73*
O=C(COC(=O)c1cccc(Br)c1)NC(=O)NC1CCCC1	/	/	i	3	1	6	/	/
SMILES	IDE inh	TPT1 inh	Rpn11 inh	HNF4A DNA FP	CSN inh	IDE act	TPT1 inh confirm	RNase T1 inh
COc1cc2c(cc1OC)/C(=C/C(C)=O)OC2	/	/	/	6	1	/	/	/
O=C(COC(=O)CCN1C(=O)/C(=C\C=C\c2ccccc2)SC1=S)Nc1cc(F)ccc1F	9	28*	/	22	8	0	33*	42*
CC(/C=N/n1c(-c2n[nH]c3c2CCC3)n[nH]c1=S)=C\c1ccco1	-1	33*	i	-1	4	-3	4	9
COc1ccc2[nH]c(C)c(-c3csc(N)n3)c2c1	5	5	i	6	6	-1	/	/
N#C/C(=C/c1ccc(-c2ccccc2)o1)c1nc(-c2cccs2)cs1	14	131*	/	17	63	-15	124*	114*
CC(=O)c1c(N2CCN(c3ccccc3)CC2)nc(=S)n(-c2ccccc2)c1C	6	78*	i	13	15	-2	26*	35*
COc1ccc(-n2c(N)c(C(=O)NCc3ccco3)c3nc4ccccc4nc32)c(OC)c1	1	39*	i	3	25	4	10	17
COc1ccc(C(=O)N/C(=C\c2cccs2)C(=O)N2CCN(C)CC2)cc1OC	-1	2	i	-2	1	0	/	/
COc1ccc(C(=O)/C=C/Nc2ccc(S(=O)(=O)Nc3cc(OC)nc(OC)n3)cc2)c(OC)c1	-1	36*	i	11	2	8	39*	50*
CCc1nc2ccccc2c(C(=O)OCc2nnc(-c3ccccc3)o2)c1C	2	-4	i	5	2	5	/	/
O=C(CNC(=O)c1ccco1)NCC(=O)OCc1cccc(C(=O)Oc2ccccc2)c1	4	-1	i	-3	-1	-4	/	/
CN(C)c1ccc(/C=C(/NC(=O)c2ccccc2)C(=O)NCCCn2ccnc2)cc1	5	134*	/	14	72*	5	155*	157*
Cc1ccc2nc(Cl)c(/C=N/Nc3ccc(C(=O)O)cc3)cc2c1	-2	30*	i	0	5	-2	36*	47*
CNc1ccc(Br)cc(C(=O)/C=C/c2cccc(OC)c2)c1=O	3	42*	i	-4	21	0	61*	74*
CCCn1c(C)cc(C(=O)COC(=O)c2nccnc2N)c1C	10	-1	i	-2	4	0	/	/
COC(=O)c1cc(NC(=O)c2cccc(C(F)(F)F)c2)c(=O)oc1C/C=N/OCc1cccc(Cl)c1Cl	6	35*	/	28	15	-4	38*	45*
Nc1nc2ccccc2n1C(=O)c1ccccc1	-3	-5	i	-2	4	0	/	/
